Source: PubChem BioAssay (several laboratories)
PHOSPHO1 block – PubChem AID 1565. Phosphoethanolamine/phosphocholine phosphatase (Homo sapiens), Q8TCT1. recombinant PHOSPHO1, absorbance phosphatase assay. inhibition, % at 13.3 µM. 1.1% of 290,000 active; in the data active means inhibition above about 60%
Target sequence (Q8TCT1 whole entry, looked up): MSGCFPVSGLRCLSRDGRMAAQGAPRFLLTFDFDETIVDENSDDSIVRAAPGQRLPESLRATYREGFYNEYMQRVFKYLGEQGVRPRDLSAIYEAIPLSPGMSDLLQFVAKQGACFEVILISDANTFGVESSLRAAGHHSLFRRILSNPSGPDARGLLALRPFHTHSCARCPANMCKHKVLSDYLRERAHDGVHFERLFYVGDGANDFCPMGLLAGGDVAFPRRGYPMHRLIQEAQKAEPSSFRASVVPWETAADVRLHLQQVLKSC
VIM-2 inhibitor – VIM-2 metallo-beta-lactamase inhibitors, primary screen, biochemical, epi-absorbance readout, Pseudomonas aeruginosa enzyme; AID 1527, 2009; inhibition, % at 5.6 µM; 0.89% of 290,000 active; purified VIM-2, nitrocefin hydrolysis, epi-absorbance fluorescence;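 active means inhibition above the mean of all tested compounds plus 3 SD, cutoff set per screening run, cut at about 7.5% in these data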;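 further: red hydrolysis product quenches plate fluorescence so inhibitors raise well fluorescence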
IMP-1 inh – IMP-1 metallo-beta-lactamase inhibitors, primary screen, biochemical, epi-absorbance readout, Pseudomonas aeruginosa enzyme; purified IMP-1, nitrocefin hydrolysis, epi-absorbance fluorescence; metallo-beta-lactamase IMP-1 (Pseudomonas aeruginosa); AID 1556, 2009; 0.45% of 290,000 active; inhibition, % at 5.6 µM;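 active means inhibition above the mean plus 3 SD of all compounds in the same screening run, cut at about 4.5% in these data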
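System: purified recombinant IMP-1 beta-lactamase. Medium: Zinc- and detergent-supplemented HEPES buffer, pH 7.1. Compound: one 5.6 µM dose […]. Schedule: 15 min preincubation plus 25 min reaction at 25 °C. Technique: Epi-absorbance fluorescence, 480 nm excitation, 530 nm emission.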
SUMO HTRF inh – inhibitors of in vitro SUMOylation cascade, primary screen, biochemical, HTRF, uHTS; 0.36% of 290,000 active; inhibition, % at 35 µM; HTRF SUMOylation assay, SAE1/SAE2 + UBC9; SUMO-conjugating enzyme UBC9 (Homo sapiens), P63279; in the data active means inhibition above about 50%, passing the limit was not always enough
Target sequence (P63279 whole entry, looked up): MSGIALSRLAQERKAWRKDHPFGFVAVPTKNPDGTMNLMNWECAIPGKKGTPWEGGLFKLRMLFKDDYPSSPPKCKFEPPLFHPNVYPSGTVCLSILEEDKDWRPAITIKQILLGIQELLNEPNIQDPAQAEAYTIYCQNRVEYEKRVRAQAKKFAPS
HCV core dimer – inhibitors of HCV core protein dimerization, primary screen, biochemical, TR-FRET, high-throughput; 0.33% of 300,000 active; inhibition, % at 5 µM; TR-FRET GST/Flag-core106 dimerization, 1536-well;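 active means inhibition above the mean of all tested compounds plus 3 SD, set per screening campaign, cut at about 45% in these data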
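Material: Tagged HCV core106 pair (GST and Flag) | Amount: GST-core106 13.5 nM, Flag-core106 17 nM | Medium: KF-containing HEPES buffer, pH 7.45, DTT, CHAPS, BSA | Reagent: Eu donor and XL665 acceptor anti-tag antibodies | Schedule: 4 h at 22.5 °C | Technique: Time-resolved FRET, ex 340 nm, em 617 and 671 nm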
HCV NS3 hel inh – inhibitors of HCV NS3 helicase, primary screen, biochemical, Cy5 molecular beacon fluorescence | AID 1800, 2009 | 0.56% of 290,000 active | NS3 helicase DNA unwinding | Hepatitis C virus NS3 helicase | inhibition, % at 10.9 µM;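 active means inhibition above the mean of all tested compounds plus 3 SD, set per campaign, cut at about 35% in these data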
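Assay system: hepatitis C virus NS3 helicase domain fragment enzyme. Also added: annealed dual-labelled DNA beacon duplex, ATP-started. Timing: 1 h reaction at 25 °C, ATP-initiated. Technique: Cy5 fluorescence at 0 and 60 min, beacon hairpin quenching. Evaluation: % inhibition of unwinding. Replication: one well per compound.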
NS3 helicase cf – HCV NS3 helicase inhibitors, retest, confirmation, biochemical, Cy5 molecular beacon fluorescence, triplicate | NS3 helicase DNA unwinding | inhibition, % at 10.9 µM | 31% of 1,600 active | shares compounds with HCV NS3 hel inh;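 active means inhibition above the mean of all tested compounds plus 3 SD, cutoff set per campaign, cut at about 36% in these data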
FID counter trip – compounds displacing fluorescent DNA intercalator, artefact control for HCV NS3 helicase inhibitor project, biochemical, FID fluorescence, triplicate; 4% of 1,600 active; inhibition, % at 7.9 µM; shares compounds with HCV NS3 hel inh; DNA fluorescent intercalator displacement; in the data active means inhibition above about 37%;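 further: higher means more displacement of ethidium bromide from the DNA hairpin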
FID counter DR – compounds displacing fluorescent intercalator from DNA, dose response, counter-screen for HCV NS3 helicase inhibitor project, biochemical, fluorescence; shares compounds with HCV NS3 hel inh; fluorescent intercalator displacement from DNA; IC50, µM; 120 tested, under 10 active; AID 2172, 2009; call rule not given here
Large screens that a line does not name were inactive (follow-up assays come after a bar, where shown). Only some compounds are listed: those with a hit (about 3.1% of all), similar ones and a draw of the others.

COc1ccc(OC)c(C(=O)CC2OC(=O)c3ccccc32)c1 (stereo unspecified)	none
O=C(O)c1ccc(CN2C(=O)c3cccc4c([N+](=O)[O-])ccc(c34)C2=O)cc1	none (no result: HCV core dimer)
CC(C)(C)Cc1nnc(NC(=O)CCc2ccccc2)s1	none (no result: PHOSPHO1 block)
CCN(CC)C(=O)COc1c(-c2ccco2)oc2ccccc2c1=O	none
Cc1nc(-c2ccc(-n3nncc3-c3ccco3)cc2)cs1	HCV NS3 hel inh 56 | NS3 helicase cf inactive | FID counter trip inactive
Cc1cc(C)nc(N/N=C/C2=C(N3CCOCC3)C(=C\c3ccc(Cl)cc3)/CC2)n1	HCV NS3 hel inh 36 | NS3 helicase cf inactive | FID counter trip inactive
CCOC(=O)c1cn(Cc2ccc(Br)cc2)nn1	none
O=C(Nc1cccc2nsnc12)c1ccc(-c2cccc(Cl)c2)o1	SUMO HTRF inh 60, HCV NS3 hel inh 40 | NS3 helicase cf inactive | FID counter trip inactive
O=[N+]([O-])c1cc2oc3c(c2c(C=NCc2ccccc2)c1O)CCCC3	HCV NS3 hel inh 51 | NS3 helicase cf 75 | FID counter trip 69
CC(C)C1Cc2ccccc2-c2[nH]c(=S)[nH]c(=O)c21 (stereo unspecified)	none (no result: PHOSPHO1 block, VIM-2 inhibitor, IMP-1 inh, SUMO HTRF inh, HCV NS3 hel inh)
CC(=O)c1cccc(NC(=O)C(C)OC(=O)Cc2c[nH]c3ccccc23)c1 (stereo unspecified)	none (no result: PHOSPHO1 block, VIM-2 inhibitor, IMP-1 inh, SUMO HTRF inh, HCV NS3 hel inh)
CCc1cc2c(NCC3CCCO3)ncnc2s1 (stereo unspecified)	none
O=C(N/N=C/c1ccc(N2CCCC2)c([N+](=O)[O-])c1)c1cccnc1	none
COc1ccc(CCN2CC(C(=O)NCCc3cnn(C)c3)CCC2=O)cc1 (stereo unspecified)	none
CCC(C)CCN1CCN=C1Nc1ccccc1 (stereo unspecified)	none (no result: PHOSPHO1 block, VIM-2 inhibitor, IMP-1 inh, SUMO HTRF inh, HCV NS3 hel inh)
CCC(=O)Nc1ccc2nc3c(=O)[nH]c(=S)[nH]c3nc2c1	HCV NS3 hel inh 39.1 | NS3 helicase cf inactive | FID counter trip inactive
O=C(c1ccco1)N(CCC(c1ccccc1)c1ccco1)Cc1ccccc1 (stereo unspecified)	HCV NS3 hel inh 50 | NS3 helicase cf inactive | FID counter trip inactive
O=C(O)COc1ccccc1C(Nc1cccnc1)c1cc(Cl)c2cccnc2c1O (stereo unspecified)	PHOSPHO1 block 84.0, SUMO HTRF inh 77.3, HCV NS3 hel inh 37.1 (no result: HCV core dimer) | NS3 helicase cf 69.2 | FID counter trip 80.7
Cc1ccc(NC(=O)CCn2c(=S)oc3ccccc32)cc1F	none
COc1ccccc1OCC(=O)N/N=C/C=C/c1ccc([N+](=O)[O-])o1	HCV NS3 hel inh 46 | NS3 helicase cf inactive | FID counter trip inactive
Cc1cccc(NC(=O)c2ccccc2OCC(=O)N2CCCC2)c1C	HCV NS3 hel inh 40 | NS3 helicase cf inactive | FID counter trip inactive
CC(C)CSC1=NSC2=NC(=O)/C(=C\c3ccccc3)C(=N)N12	HCV NS3 hel inh 43 | NS3 helicase cf 69 | FID counter trip inactive
CCCCn1c(=O)[nH]c2nc3cc(NC(C)=O)ccc3nc2c1=O	none
Cc1ccc(NC(=O)C2=C(c3ccccc3)S(=O)(=O)CCS2(=O)=O)cc1	HCV NS3 hel inh 38.3 | NS3 helicase cf 58.8 | FID counter trip inactive | FID counter DR inactive
